Data set [1] concerns the target Human immunodeficiency virus type 1 protease (Human immunodeficiency virus 1) (UniProt Q72874). In words: Inhibition of recombinant HIV-1 protease (NY-5) using 5 uM.
Data set [2] has the same target. The experiment in a line: Inhibition of recombinant HIV-1 protease (NY-5) using 50 nM. The gist of the method:
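Recombinant HIV-1 protease (NY5 sequence) was expressed in E. coli and purified. It was preincubated with inhibitor in DMSO for 5 min at 37 °C in MES–NaOH pH 6.0 with DTT and EDTA. Substrate H-SQNYPIV-OH was then added for 60 min at 37 °C, and the reaction was stopped with TFA. The PIV product was measured by reverse-phase HPLC at 215 nm against a synthetic standard.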

Data set [3] deals with Human immunodeficiency virus type 1 protease (Human immunodeficiency virus 1, UniProt Q72874). In words: Inhibition of recombinant HIV-1 protease (NY-5).
A short description of data set [4]: Toxic concentration was determined for CEM-SS cells. As to conditions: human, read-out: TC50 (the source's name). Format: toxicity, cell-based. The method, boiled down: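 CEM-SS cells (2.5 × 10^4 cells/mL) were exposed to compound in RPMI-1640 with 10% FCS and gentamicin for 6 days at 37 °C in 5% CO2. Viability was read by XTT staining, and TC50 was taken as the mean of duplicates.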

In data set [5] the test system is CEM-SS. The experiment in a line: Antiviral activity was determined based on inhibition of HIV-1 IIIB induced cytopathic effects in CEM-SS cells in vitro using tetrazolium reagent. The class given is functional, cell-based. As to conditions: Homo sapiens. The method, boiled down:
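CEM-SS cells (2.5 × 10^4 cells/mL) were cultured with HIV-1 IIIB and compound in RPMI-1640 with 10% FCS and gentamicin for 6 days at 37 °C in 5% CO2. The virus titer was set to kill all cells by day 6. Cytopathic effect was read by XTT staining, and IC50 was taken as the mean of duplicates.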

Data set [6] in a line: Bioavailability in rat after i.d. administration. Format: ADME, organism-based. The note with it: in vivo. The gist of the method: (§1)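 Three male Sprague–Dawley rats (300–400 g) per compound were anesthetized and dosed at 10 mg/kg in 50% PEG. Dosing was iv via the femoral vein or id by tube into the duodenum. Plasma was extracted with internal standard and analyzed by C18 HPLC with UV at 210 nm. Analysis was noncompartmental; F was calculated from id vs iv AUC. Values are mean ± SEM.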

Data set [7] can be described thus: Plasma half life was determined in rats after intravenous administration of the drug. The class given is ADME, organism-based. The note with it: rat. The gist of the method: as §1
Data set [8] can be described thus: Time of maximum plasma concentration (Tmax) was determined in rats after intraduodenal administration of the drug. Format: ADME, organism-based. The note with it: rat. The method, boiled down:
as §1

Data set [9] in a line: Maximum plasma concentration (Cmax) was determined in rats after intraduodenal administration of the drug. Format: ADME, organism-based. Also on record: route intraduodenal. The note with it: rat. The gist of the method:
as §1

Data set [10] deals with Human immunodeficiency virus type 1 protease (Human immunodeficiency virus 1) (UniProt Q72874). In words: Inhibition of recombinant HIV-1 protease (NY-5) using 50 nM.

The structures appear in SMILES notation.

As to `CC(C)(C)NC(=O)[C@@H]1CSCN1C(=O)[C@@H](O)[C@H](Cc1ccccc1)NC(=O)COc1ccccc1`, the inhibition in data set [1] was found to be 48%.

For `Cc1ccc(CNC(=O)[C@@H]2CSCN2C(=O)[C@@H](O)[C@H](Cc2ccccc2)NC(=O)c2cccc(O)c2C)cc1`, the inhibition in data set [2] turned out to be 13%.

For `Cc1ccccc1C(=O)N[C@@H](Cc1ccccc1)[C@H](O)C(=O)N1CSC[C@H]1C(=O)NC(C)(C)C`, the inhibition in [1] was determined as 75%.

Regarding `CCc1cccc(CC)c1OCC(=O)N[C@@H](Cc1ccccc1)[C@H](O)C(=O)N1CSC[C@H]1C(=O)NC(C)(C)C`, the inhibition in [1] was 62%.

As to `CCCc1c(O)cccc1C(=O)N[C@@H](Cc1ccccc1)[C@H](O)C(=O)N1CSC[C@H]1C(=O)NC(C)(C)C`, the results for the inhibition in data set [1] and in data set [2] were 92% and 17%, respectively.

On to `Cc1cccc(C)c1CNC(=O)[C@@H]1CSCN1C(=O)[C@@H](O)[C@H](Cc1ccccc1)NC(=O)c1cccc(O)c1C`, for which the Ki in data set [3] came to 4.8 nM. In [2], the inhibition was 75%.

In the case of `CS[C@H](NC(=O)COc1cccc2cnccc12)C(=O)N[C@@H](Cc1ccccc1)[C@H](O)C(=O)N1CSC[C@H]1C(=O)NC(C)(C)C`, the CC50 in data set [4] is greater than 20000 nM. The compound further registered an IC50 in data set [5] of 34 nM. Also, in [3], the Ki turned out to be 0.74 nM.

Consider `CCc1c(O)cccc1C(=O)N[C@@H](Cc1ccccc1)[C@H](O)C(=O)N1CSC[C@H]1C(=O)NC(C)(C)C`, for which the inhibition in data set [1] was determined as 98%; in data set [2] it was 46%. In data set [6], the bioavailability came out at 36.2%. This compound also had a half-life in [7] of 74 min. Also, the Tmax in data set [8] is 30 min. In data set [3], the Ki was determined as 22.2 nM. In data set [9], the highest level (Cmax) was 1730 nM.

Regarding `Cc1c(O)cccc1C(=O)N[C@@H](Cc1ccccc1)[C@H](O)C(=O)N1CSC(C)(C)[C@H]1C(=O)NC(C)(C)C`, the inhibition in data set [1] worked out at 99%; in data set [2], 88%. For the same compound, the CC50 in [4] is greater than 20000 nM. In addition, the IC50 in [5] turned out to be 19 nM. The compound further came in with a bioavailability in [6] of 39.4%. In addition, in data set [7], the half-life came to 83 min. Further, the Tmax in data set [8] is 30 min. In addition, in [3], the Ki is 5.14 nM. Besides, the peak level in [9] (Cmax) was 2600 nM.

In the case of `Cc1ccc(OCC(=O)N[C@@H](Cc2ccccc2)[C@H](O)C(=O)N2CSC[C@H]2C(=O)NC(C)(C)C)cc1`, the inhibition in [1] was 44%.

For `Cc1c(O)cccc1C(=O)N[C@@H](Cc1ccccc1)[C@H](O)C(=O)N1CSC(C)(C)[C@H]1C(=O)NCc1ccccc1C(F)(F)F`, in data set [2], the inhibition was found to be 88%.

`CCCc1cccc(C)c1OCC(=O)N[C@@H](Cc1ccccc1)[C@H](O)C(=O)N1CSC[C@H]1C(=O)NC(C)(C)C`: the inhibition in data set [1] worked out at 97%; in [2] it was 35%.

As to `CCc1c(O)cccc1C(=O)N[C@@H](Cc1ccccc1)[C@H](O)C(=O)N1CSC(C)(C)[C@H]1C(=O)NCc1ccccc1C`, in data set [4], the CC50 is greater than 20000 nM. In data set [5], this compound registered an IC50 of 11 nM. In addition, the bioavailability in [6] was found to be 10%. For the same compound, in data set [7], the half-life was 126 min. Moreover, in data set [8], the Tmax is 10 min. In addition, the Ki in [3] worked out at 0.19 nM. The inhibition in [2] amounted to 97%. This compound also returned a peak concentration (Cmax) in [9] of 230 nM.

Regarding `CS[C@H](NC(=O)COc1cccc2cnccc12)C(=O)N[C@@H](Cc1ccccc1)[C@H](O)C(=O)N1CSC(C)(C)[C@H]1C(=O)NC(C)(C)C`, the CC50 in data set [4] is greater than 20000 nM. The IC50 in data set [5] was 6 nM. For the same compound, in data set [3], the inhibitory constant (Ki) amounted to 0.088 nM.

For the compound `Cc1cccc(C)c1OCC(=O)N[C@@H](Cc1ccccc1)[C@H](O)C(=O)N1CSC(C)(C)[C@H]1C(=O)NC(C)(C)C`, the inhibition in data set [1] amounted to 97%; in data set [2] it was 35%. For the same compound, the CC50 in data set [4] was greater than 20000 nM. The IC50 in [5] was greater than 200 nM. In addition, the Ki in data set [3] worked out at 1.4 nM.

For `Cc1ccccc1OCC(=O)N[C@@H](Cc1ccccc1)[C@H](O)C(=O)N1CSC[C@H]1C(=O)NC(C)(C)C`, the inhibition in [1] turned out to be 82%.

For `Cc1c(O)cccc1C(=O)N[C@@H](Cc1ccccc1)[C@H](O)C(=O)N1CSC[C@H]1C(=O)NCc1ccccc1`, the Ki in data set [3] was 59 nM. Besides, in data set [10], the inhibition amounted to 43%.

On to `Cc1c(O)cccc1C(=O)N[C@@H](Cc1ccccc1)[C@H](O)C(=O)N1CSC(C)(C)[C@H]1C(=O)NCc1ccccc1Cl`, for which, in data set [4], the CC50 was greater than 20000 nM. Besides, it took 34 nM to reach half-maximal inhibition in data set [5] (IC50). The Ki in [3] came out at 0.29 nM. For the same compound, in [2], the inhibition stood at 95%.

Consider `Cc1cccc(CNC(=O)[C@@H]2CSCN2C(=O)[C@@H](O)[C@H](Cc2ccccc2)NC(=O)c2cccc(O)c2C)c1`, for which the inhibition in [2] amounted to 18%.

With `Cc1ccccc1CNC(=O)[C@@H]1CSCN1C(=O)[C@@H](O)[C@H](Cc1ccccc1)NC(=O)c1cccc(O)c1C`, the CC50 in data set [4] is greater than 20000 nM. In addition, the IC50 in data set [5] is greater than 200 nM. Further, the bioavailability in data set [6] worked out at 32.3%. Besides, the half-life in data set [7] worked out at 41 min. Besides, the Tmax in [8] is 30 min. In addition, the inhibitory constant (Ki) in data set [3] is 8.9 nM. In [9], this compound showed a Cmax of 770 nM.

`Cc1cccc(C)c1OCC(=O)N[C@@H](Cc1ccccc1)[C@H](O)C(=O)N1CSC[C@H]1C(=O)NC(C)(C)C`: the figures for the inhibition in data set [1] and in [2] were 95% and 56%, respectively. For the same compound, in data set [4], the CC50 is greater than 20000 nM. Moreover, the IC50 in [5] was greater than 200 nM. Also, in [3], the Ki turned out to be 21.7 nM.

Regarding `Cc1cccc(OCC(=O)N[C@@H](Cc2ccccc2)[C@H](O)C(=O)N2CSC[C@H]2C(=O)NC(C)(C)C)c1`, the inhibition in data set [1] came to 38%.

For `CCc1c(O)cccc1C(=O)N[C@@H](Cc1ccccc1)[C@H](O)C(=O)N1CSC(C)(C)[C@H]1C(=O)NC(C)(C)C`, the inhibition stood at 99% in [1] and 84% in data set [2]. Moreover, in data set [4], the CC50 was greater than 20000 nM. In data set [5], this compound yielded an IC50 of 92 nM. In [6], the bioavailability is 37%. Besides, the half-life in data set [7] was 84 min. Also, the Tmax in data set [8] was 30 min. Moreover, the Ki in data set [3] came to 2.24 nM. Also, the Cmax in data set [9] came out at 1160 nM.

Regarding `CC(C)(C)NC(=O)[C@@H]1CSCN1C(=O)[C@@H](O)[C@H](Cc1ccccc1)NC(=O)c1ccccc1`, the inhibition in [1] amounted to 52%.

Regarding `CCc1cccc(C)c1OCC(=O)N[C@@H](Cc1ccccc1)[C@H](O)C(=O)N1CSC[C@H]1C(=O)NC(C)(C)C`, the inhibition in data set [1] amounted to 94%; in data set [2], 32%.

In the case of `CC(C)(C)NC(=O)[C@@H]1CSCN1C(=O)[C@@H](O)[C@H](Cc1ccccc1)NC(=O)c1cccc(O)c1`, the inhibition in data set [1] worked out at 76%.

Consider `Cc1c(O)cccc1C(=O)N[C@@H](Cc1ccccc1)[C@H](O)C(=O)N1CSC[C@H]1C(=O)NC(C)(C)C`, for which the inhibition in data set [1] turned out to be 97%; in data set [2] it was 36%. For the same compound, the CC50 in data set [4] was greater than 20000 nM. In data set [5], this compound had an IC50 greater than 200 nM. The compound further gave a bioavailability in data set [6] of 33.9%. For the same compound, in [7], the half-life was determined as 59 min. The Tmax in data set [8] is 30 min. For the same compound, the Ki in [3] is 24.9 nM. Also, the Cmax in data set [9] stood at 2910 nM.

As to `Cc1c(N)cccc1C(=O)N[C@@H](Cc1ccccc1)[C@H](O)C(=O)N1CSC[C@H]1C(=O)NC(C)(C)C`, in data set [1], the inhibition worked out at 81%.

For orientation: inhibition means how much of the control response was suppressed. In general, Ki refers to a dissociation constant, usually derived from enzyme kinetics or from competition with a known ligand. The IC50 is the point on the concentration scale where inhibition reaches its midpoint. Usually bioavailability stands for the share of a dose that reaches the circulation, judged against a reference dose that is usually intravenous. Higher therefore signals much systemic uptake. One may read the half-life as how long it takes for the measured level to halve. Usually Tmax stands for the time from dosing to the highest level. What is called Cmax is the maximum level reached in the sampled fluid or tissue.

(Values after ChEMBL document CHEMBL1132212, “Structure-activity relationship of small-sized HIV protease inhibitors containing allophenylnorstatine” (J Med Chem, 1999).)
